Data from ChEMBL document CHEMBL4715682, “Potent trifluoromethoxy, trifluoromethylsulfonyl, trifluoromethylthio and pentafluorosulfanyl containing (1,3,4-oxadiazol-2-yl)benzamides against drug-resistant Gram-positive bacteria” (RSC Med Chem, 2020).
Converted amounts (≈) assume the structure as drawn.

Legend:
Staphylococcus aureus [1] = assay: Antibacterial activity against methicillin-resistant Staphylococcus aureus NRS387 assessed as inhibition of visible bacterial growth incubated for 18 to 20 hrs by CLSI method; format: functional; conditions: time 18-20 hrs
How it was run: (§1)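 CLSI broth microdilution. Strains grown aerobically overnight on tryptic soy agar at 37 °C, adjusted to 0.5 McFarland and diluted in cation-adjusted Mueller–Hinton broth to about 5×10^5 CFU/mL. Compounds and control drugs serially diluted across the plate. Incubated aerobically at 37 °C for 18-20 h. MIC is the lowest concentration with no visible growth.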

Staphylococcus aureus [2] = assay: Synergistic antibacterial activity against methicillin-resistant Staphylococcus aureus ATCC 33592 assessed as fractional inhibitory concentration index in presence of daptomycin by checkerboard assay; format: functional
Staphylococcus aureus [3] = assay: Synergistic antibacterial activity against methicillin-resistant Staphylococcus aureus ATCC 33592 assessed as fractional inhibitory concentration index in presence of Vancomycin; format: functional
Staphylococcus aureus [4] = assay: Antibacterial activity against methicillin-resistant Staphylococcus aureus NRS386 assessed as inhibition of visible bacterial growth incubated for 18 to 20 hrs by CLSI method; format: functional; conditions: time 18-20 hrs; how it was run: as §1
[5] = Hemolytic activity in human RBC at 64 ug/ml incubated for 60 mins relative to control; format: ADME, cell-based, Erythrocyte; conditions: red blood cells (erythrocytes), at 64 µg/mL, read-out: Activity
How it was run: (§2)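 Single-donor human erythrocytes as a 5% v/v suspension in PBS. Compounds serially diluted in PBS, in triplicate, and incubated with RBCs at 37 °C for 60 min. PBS served as the negative control and Triton-X as the positive control. Samples spun at 4,000 rpm for 5 min and supernatant absorbance read at 540 nm. Percent hemolysis = 100×(sample−negative)/(positive−negative).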

Staphylococcus aureus [6] = assay: Antibacterial activity against methicillin-resistant Staphylococcus aureus ATCC 33592 assessed as inhibition of visible bacterial growth incubated for 18 to 20 hrs by CLSI method; format: functional; conditions: time 18-20 hrs; how it was run: as §1
Streptococcus pneumoniae = assay: Antibacterial activity against […] Streptococcus pneumoniae ATCC 700677 assessed as inhibition of visible bacterial growth incubated for 18 to 20 hrs by CLSI method; format: functional; conditions: time 18-20 hrs; how it was run: as §1
Staphylococcus aureus [7] = assay: Antibacterial activity against methicillin-resistant Staphylococcus aureus NRS484 assessed as inhibition of visible bacterial growth incubated for 18 to 20 hrs by CLSI method; format: functional; conditions: time 18-20 hrs; how it was run: as §1
Staphylococcus aureus [8] = assay: Bacteriostatic activity against methicillin-resistant Staphylococcus aureus ATCC 33592 assessed as reduction in bacterial growth incubated for 18 hrs by CLSI method; format: functional
[9] = Hemolytic activity in human RBC at 32 ug/ml incubated for 60 mins relative to control; format: ADME, cell-based, Erythrocyte; conditions: red blood cells (erythrocytes), at 32 µg/mL, read-out: Activity; how it was run: as §2
Staphylococcus aureus [10] = assay: Antibacterial activity against methicillin-resistant Staphylococcus aureus USA400 infected in mouse J774 cells assessed as log reduction in intracellular growth at 8 ug/ml incubated for 18 to 22 hrs; format: functional; conditions: dose 8 µg/ml; time 18-22 hrs
How it was run: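 J774 murine macrophages grown in DMEM with 10% FBS at 37 °C, 5% CO2. Cells infected with MRSA USA400 at MOI about 10:1 for 1 h, then washed with gentamicin to remove extracellular bacteria. Agents added at 8 or 16 μg/mL in triplicate, with DMSO vehicle control, for 24 h. Cells lysed with 0.1% Triton-X, lysates plated on tryptic soy agar, and CFU counted after 18-22 h at 37 °C. Analysed by two-way ANOVA with Dunnett's test.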

## O=C(Nc1nnc(-c2cccs2)o1)c1ccc(S(=O)(=O)C(F)(F)F)cc1
Staphylococcus aureus [1]
  MIC: 4 µg/mL (≈ 9.92 µM)
Staphylococcus aureus [2]
  fractional inhibitory concentration index (FICI): 0.63
Staphylococcus aureus [3]
  fractional inhibitory concentration index (FICI): 1.03
Staphylococcus aureus [4]
  MIC: 4 µg/mL (≈ 9.92 µM)
[5]
  hemolysis at 1 h, 64 ug/ml: 35%
Staphylococcus aureus [6]
  MIC: 0.5 µg/mL (≈ 1.24 µM)
Streptococcus pneumoniae
  MIC: 1 µg/mL (≈ 2.48 µM)
Staphylococcus aureus [7]
  MIC: 4 µg/mL (≈ 9.92 µM)
Staphylococcus aureus [8]
  MBC: > 128 µg/mL
[9]
  hemolysis at 1 h, 32 ug/ml: 23%
Staphylococcus aureus [10]
  Activity: 0.5 log10CFU/ml
